According to ChEMBL document CHEMBL1777677, “Synthesis of chromone carboxamide derivatives with antioxidative and calpain inhibitory properties” (Eur J Med Chem, 2011):

Experiments:
[1] = Inhibition of human erythrocyte calpain using Suc-Leu-Tyr-AMC substrate after 30 mins by spectrofluorimetry
Procedure, shortened: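 Human erythrocyte calpain I, 34 nM stock added to start, with Suc-Leu-Tyr-AMC, NaCl and CaCl2 in 50 mM Tris–HCl pH 7.5, 1 mM DTT; DMSO ≤1% final. After 30 min at rt, AMC fluorescence read (ex 380/em 460 nm) against calpain-free blank. IC50 from percent inhibition across concentrations; means ± SD, three independent experiments.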

[2] = test system: Radical scavenging activity; assay: Antioxidant activity assessed as DPPH free radical scavenging activity after 30 mins; format: functional
Procedure, shortened: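 Test samples in ethanol mixed with 100 µM ethanolic DPPH, incubated 37 °C for 30 min; absorbance read at 515 nm. Percent inhibition taken against ethanol-treated controls; IC50 is the concentration scavenging 50% of DPPH radicals. Means ± SD of three independent experiments.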

[3] = test system: Liver; assay: Antioxidant activity in rat liver homogenates assessed as inhibition of iron-ascorbic acid mix-induced lipid peroxidation after 30 mins by TBARS assay; format: functional, tissue-based; conditions: 0.5 h
Procedure, shortened: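 Rat liver homogenate (11 mg protein/ml, Bradford vs BSA) incubated with 10 µM […], 0.4 mM ascorbic acid and graded compound concentrations in 50 mM Tris–HCl pH 7.5, 37 °C for 30 min. Stopped with TBA–TCA reagent containing HCl and BHT, heated 95 °C 30 min, centrifuged, supernatant A535 read. IC50 from three independent experiments, means ± SD.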

| IC50 [1] | IC50 [2] | IC50 [3] | SMILES |
| --- | --- | --- | --- |
| 190 nM | – | – | COc1cc2oc(C(=O)N[C@@H](Cc3ccccc3)C(=O)C(=O)NCc3ccccc3)c(C)c(=O)c2cc1OC |
| 270 nM | – | – | COc1ccc(CCNC(=O)C(=O)[C@H](Cc2ccccc2)NC(=O)c2oc3cc(OC)c(OC)cc3c(=O)c2C)cc1 |
| 430 nM | – | – | COc1ccc2c(=O)c(C)c(C(=O)N[C@@H](Cc3ccccc3)C(=O)C(=O)NCc3ccccc3)oc2c1 |
| 110 nM | – | – | COc1cc2oc(C(=O)N[C@@H](Cc3ccccc3)C(=O)C(=O)NCc3ccccc3)c(C)c(=O)c2cc1O |
| 280 nM | 26500 nM | 48700 nM | Cc1c(C(=O)N[C@@H](Cc2ccccc2)C(=O)C(=O)NCc2ccccc2)oc2cc(O)c(O)cc2c1=O |
| 130 nM | – | – | Cc1c(C(=O)N[C@@H](Cc2ccccc2)C(=O)C(=O)NCc2ccccc2)oc2cc(O)ccc2c1=O |

The remaining lines, values behind:

| SMILES | IC50 [1] | IC50 [2] | IC50 [3] |
| --- | --- | --- | --- |
| COc1cc2oc(C(=O)N[C@@H](Cc3ccccc3)C(=O)C(N)=O)c(C)c(=O)c2cc1OC | 90 nM | – | – |
| COc1ccc2c(=O)c(C)c(C(=O)N[C@@H](Cc3ccccc3)C(=O)C(N)=O)oc2c1 | 120 nM | – | – |
| COc1ccc(CCNC(=O)C(=O)[C@H](Cc2ccccc2)NC(=O)c2oc3cc(OC)ccc3c(=O)c2C)cc1 | 230 nM | – | – |
| COc1ccc(CCNC(=O)C(=O)[C@H](Cc2ccccc2)NC(=O)c2oc3cc(OC)c(O)cc3c(=O)c2C)cc1 | 100 nM | – | – |
| COc1ccc(CCNC(=O)C(=O)[C@H](Cc2ccccc2)NC(=O)c2oc3cc(O)c(O)cc3c(=O)c2C)cc1 | 1290 nM | 41400 nM | 52500 nM |
| COc1ccc(CCNC(=O)C(=O)[C@H](Cc2ccccc2)NC(=O)c2oc3cc(O)ccc3c(=O)c2C)cc1 | 90 nM | – | – |
| Cc1c(C(=O)N[C@@H](Cc2ccccc2)C(=O)C(N)=O)oc2ccccc2c1=O | 70 nM | > 100000 nM | > 100000 nM |
| O=C1O[C@H]([C@@H](O)CO)C(O)=C1O [ASCORBIC ACID] | – | 30800 nM | > 100000 nM |
